The source of these data is ChEMBL document CHEMBL1133762, “Aureobasidins: structure-activity relationships for the inhibition of the human MDR1 P-glycoprotein ABC-transporter” (J Med Chem, 2000).

≈ marks a conversion by molar mass, not a printed value. Bounds are passed on as bounds.

Data set [1] has as its system Saccharomyces cerevisiae. Briefly: Minimum growth-inhibitory concentration against Saccharomyces cerevisiae ATCC 9763 by agar dilution method by the suspension of a fungi containing ~5 x 10e (7) cells/mL. In kind it is functional. The method, boiled down: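 Agar dilution on Sabouraud–dextrose agar plates with graded compound concentrations. A loopful of yeast suspension (about 5 × 10⁷ cells/mL) was streaked on the surface. Plates were incubated at 30 °C for 3 days. MIC is the lowest concentration with no detectable growth.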

In data set [2] the target is P-glycoprotein (ABCB1, MDR1) (Homo sapiens, UniProt P08183). Briefly: Human MDR1 Pgp inhibitory activity by using standard calcein-AM efflux method with the human leukemia CEM cells. In kind it is cell-based, CCRF-CEM. The settings on record: probe calcein-AM; for IC50: human, human leukemia CEM cells.
For data set [3], the target named is ATP-dependent translocase ABCB1 (Homo sapiens, UniProt P08183). Kind of data set: Direct comparison of the antifungal activities with the relative Pgp-inhibitory potencies, calculated by comparing ug/mL IC50(or IC20). In kind it is functional.
Data set [4] has as its system Saccharomyces cerevisiae. Kind of data set: Relative antifungal activity (against Saccharomyces cerevisiae) compared to AbA.

P-glycoprotein (ABCB1, MDR1), sequence (P08183 whole entry): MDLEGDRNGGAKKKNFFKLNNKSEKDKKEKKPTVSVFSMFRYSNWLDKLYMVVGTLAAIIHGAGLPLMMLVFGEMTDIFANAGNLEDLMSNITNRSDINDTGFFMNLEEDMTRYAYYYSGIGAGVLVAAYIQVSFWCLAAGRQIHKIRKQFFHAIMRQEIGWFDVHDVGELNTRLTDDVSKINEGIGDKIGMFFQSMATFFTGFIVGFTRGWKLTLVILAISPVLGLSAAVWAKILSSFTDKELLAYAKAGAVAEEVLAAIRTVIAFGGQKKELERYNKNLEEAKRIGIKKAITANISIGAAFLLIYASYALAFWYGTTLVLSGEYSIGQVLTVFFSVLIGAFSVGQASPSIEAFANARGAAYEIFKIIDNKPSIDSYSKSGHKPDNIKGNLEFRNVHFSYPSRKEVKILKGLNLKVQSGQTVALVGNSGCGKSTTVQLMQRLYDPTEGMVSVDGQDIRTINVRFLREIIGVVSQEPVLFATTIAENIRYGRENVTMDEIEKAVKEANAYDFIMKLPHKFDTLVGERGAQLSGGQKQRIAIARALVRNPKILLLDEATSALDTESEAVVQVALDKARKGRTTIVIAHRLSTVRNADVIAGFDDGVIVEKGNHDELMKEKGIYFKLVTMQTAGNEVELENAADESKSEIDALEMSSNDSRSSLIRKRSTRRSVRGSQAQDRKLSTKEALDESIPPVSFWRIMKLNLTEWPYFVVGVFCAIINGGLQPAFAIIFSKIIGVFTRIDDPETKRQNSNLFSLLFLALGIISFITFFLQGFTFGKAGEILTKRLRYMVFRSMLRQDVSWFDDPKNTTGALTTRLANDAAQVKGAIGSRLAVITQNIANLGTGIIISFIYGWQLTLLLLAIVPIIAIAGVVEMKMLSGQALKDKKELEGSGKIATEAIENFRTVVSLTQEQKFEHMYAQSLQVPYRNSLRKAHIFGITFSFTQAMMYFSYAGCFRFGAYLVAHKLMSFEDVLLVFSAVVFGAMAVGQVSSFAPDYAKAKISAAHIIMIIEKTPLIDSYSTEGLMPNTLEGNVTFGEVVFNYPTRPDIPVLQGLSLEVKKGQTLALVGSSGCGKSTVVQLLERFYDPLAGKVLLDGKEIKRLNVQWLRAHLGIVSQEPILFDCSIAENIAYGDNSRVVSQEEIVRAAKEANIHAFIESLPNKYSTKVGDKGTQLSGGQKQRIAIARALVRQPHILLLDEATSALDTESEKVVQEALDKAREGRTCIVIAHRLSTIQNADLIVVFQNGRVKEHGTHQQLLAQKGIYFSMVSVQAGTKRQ
ATP-dependent translocase ABCB1, sequence (P08183 whole entry): as above

Take `CC[C@H](C)[C@@H]1NC(=O)[C@@H]2CCCN2C(=O)[C@H](Cc2ccccc2)N(C)C(=O)[C@H](Cc2ccccc2)NC(=O)[C@H](C(C)C)N(C)C(=O)[C@@H]([C@@H](C)CC)OC(=O)[C@@H](C(C)(C)O)N(C)C(=O)[C@H](CC(C)C)NC(=O)[C@H](C(C)C)N(C)C1=O`: the MIC in data set [1] is greater than 25 µg/mL. In data set [2], the half-inhibitory concentration (IC50) was 390 nM and the IC20 is 100 nM.

`CC[C@@H](C)[C@@H]1NC(=O)[C@@H]2CCCN2C(=O)[C@H]([C@H](O)c2ccccc2)N(C)C(=O)[C@H](Cc2ccccc2)NC(=O)[C@H](C(C)C)N(C)C(=O)[C@@H]([C@@H](C)CC)OC(=O)[C@H](C(C)(C)O)N(C)C(=O)[C@H](CC(C)C)NC(=O)[C@H](C(C)C)N(C)C1=O` [listing 1 of 2 here]: the “Pgp AbA/analogue ratio” value in data set [3] is reported as 1. In addition, the “antifungal AbA/analogue ratio” value in data set [4] is given as 0.5. In addition, in data set [2], the IC50 is 2150 nM and the IC20 is 810 nM.

For the compound `CC[C@@H](C)[C@@H]1NC(=O)[C@@H]2CCCN2C(=O)[C@H]([C@H](O)c2ccccc2)N(C)C(=O)[C@H](Cc2ccccc2)NC(=O)[C@H](C(C)C)N(C)C(=O)[C@@H]([C@@H](C)CC)OC(=O)[C@H](C(C)C)N(C)C(=O)[C@H](CC(C)C)NC(=O)[C@H](C(C)C)N(C)C1=O` [listing 1 of 2 here], the minimum inhibitory concentration (MIC) in data set [1] stood at 1.7 µg/mL (≈ 1.54 µM).

With `CC[C@@H](C)[C@@H]1NC(=O)[C@@H]2CCCN2C(=O)[C@H](Cc2ccccc2)N(C)C(=O)[C@H](Cc2ccccc2)NC(=O)[C@H](C(C)C)N(C)C(=O)[C@@H]([C@@H](C)CC)OC(=O)[C@]2(OC2(C)C)N(C)C(=O)[C@H](CC(C)C)NC(=O)[C@H](C(C)C)N(C)C1=O`, in data set [2], the IC50 is 1550 nM and the IC20 is 460 nM.

Take `CC[C@H](C)[C@@H]1NC(=O)[C@@H]2CCCN2C(=O)[C@H](Cc2ccccc2)N(C)C(=O)[C@H](Cc2ccccc2)NC(=O)[C@H](C(C)C)N(C)C(=O)[C@@H]([C@@H](C)CC)OC(=O)[C@H](C(C)(C)O)N(C)C(=O)[C@H](CC(C)C)NC(=O)[C@H](C(C)C)N(C)C1=O`: it took 0.4 µg/mL (≈ 0.363 µM) to inhibit growth in data set [1] (MIC). In data set [2], the IC50 is 2270 nM and the IC20 is 680 nM.

With `CC[C@@H](C)[C@@H]1NC(=O)CCCCCCCNC(=O)[C@H](C(C)C)N(C)C(=O)[C@@H]([C@@H](C)CC)OC(=O)[C@H](C(C)(C)O)N(C)C(=O)[C@H](CC(C)C)NC(=O)[C@H](C(C)C)N(C)C1=O` [listing 1 of 2 here], the “Pgp AbA/analogue ratio” value in data set [3] is given as 0.4. Moreover, the “antifungal AbA/analogue ratio” value in data set [4] is recorded as less than 0.016. For the same compound, in data set [2], the IC50 was 7420 nM and the concentration for an effect of 20% (IC20) is 2630 nM.

For `CC[C@@H](C)[C@@H]1NC(=O)[C@@H]2CCCN2C(=O)[C@H](Cc2ccccc2)N(C)C(=O)[C@H](Cc2ccccc2)NC(=O)[C@H](C(C)C)N(C)C(=O)[C@@H]([C@@H](C)CC)OC(=O)[C@H](C(C)(C)O)N(C)C(=O)[C@H](CC(C)C)NC(=O)C(C(C)C)OC1=O` (some centres undefined), the minimal inhibitory concentration (MIC) in data set [1] is greater than 25 µg/mL.

Compound `CC[C@@H](C)[C@@H]1NC(=O)CCCCCCCNC(=O)[C@H](C(C)C)N(C)C(=O)[C@@H]([C@@H](C)CC)OC(=O)[C@H](C(C)(C)O)N(C)C(=O)[C@H](CC(C)C)NC(=O)[C@H](C(C)C)N(C)C1=O` [listing 2 of 2 here] returned a minimum inhibitory concentration (MIC) in data set [1] greater than 25 µg/mL.

With `CC[C@@H](C)[C@@H]1NC(=O)[C@@H]2CCCN2C(=O)[C@H](Cc2ccccc2)N(C)C(=O)[C@H](C2CCCCC2)NC(=O)[C@H](C(C)C)N(C)C(=O)[C@@H]([C@@H](C)CC)OC(=O)[C@H](C(C)(C)O)N(C)C(=O)[C@H](CC(C)C)NC(=O)[C@H](C(C)C)N(C)C1=O` [listing 1 of 2 here], the MIC in data set [1] amounted to 1.6 µg/mL (≈ 1.46 µM).

In data set [1], `CC[C@@H](C)[C@@H]1NC(=O)[C@@H]2CCCN2C(=O)[C@H](Cc2ccccc2)N(C)C(=O)[C@H](Cc2ccccc2)NC(=O)[C@H](C(C)C)N(C)C(=O)[C@@H](C(C)C)OC(=O)[C@H](C(C)(C)O)N(C)C(=O)[C@H](CC(C)C)NC(=O)[C@H](C(C)C)N(C)C1=O` yielded a minimum inhibitory concentration (MIC) of 0.4 µg/mL (≈ 0.368 µM).

In the case of `CC[C@@H](C)[C@@H]1NC(=O)[C@@H]2CCCN2C(=O)[C@H](Cc2ccccc2)N(C)C(=O)[C@H](Cc2ccccc2)NC(=O)[C@H](C(C)C)N(C)C(=O)[C@@H]([C@@H](C)CC)OC(=O)[C@H](C(C)(C)O)N(C)C(=O)[C@H](CC(C)C)NC(=O)[C@H](C(C)C)NC1=O` [listing 1 of 2 here], the “Pgp AbA/analogue ratio” value in data set [3] is given as 0.3. Further, the “antifungal AbA/analogue ratio” value in data set [4] is given as 0.25. Moreover, in data set [2], the IC50 is 7550 nM and the IC20 was 2670 nM.

As to `CC[C@@H](C)[C@@H]1NC(=O)[C@@H]2CCCN2C(=O)[C@H](Cc2ccccc2)N(C)C(=O)[C@H](C2CCCCC2)NC(=O)[C@H](C(C)C)N(C)C(=O)[C@@H]([C@@H](C)CC)OC(=O)[C@H](C(C)(C)O)N(C)C(=O)[C@H](CC(C)C)NC(=O)[C@H](C(C)C)N(C)C1=O` [listing 2 of 2 here], the “Pgp AbA/analogue ratio” value in data set [3] is given as 0.5. In data set [4], the “antifungal AbA/analogue ratio” value amounted to 0.25. Also, in data set [2], the IC50 is 5880 nM and the concentration for an effect of 20% (IC20) was 1450 nM.

Turning to `CC[C@@H](C)[C@@H]1NC(=O)[C@@H]2CCCN2C(=O)[C@H](Cc2ccccc2)N(C)C(=O)[C@H](Cc2ccccc2)NC(=O)[C@H](C(C)C)N(C)C(=O)[C@@H]([C@@H](C)CC)OC(=O)[C@H](C(C)(C)O)N(C)C(=O)[C@H](CC(C)C)NC(=O)[C@H](C(C)C)NC1=O` [listing 2 of 2 here], the MIC in data set [1] is 1.6 µg/mL (≈ 1.47 µM).

Take `CC[C@@H](C)[C@@H]1NC(=O)[C@@H]2CCCN2C(=O)[C@H](Cc2ccccc2)N(C)C(=O)[C@H](Cc2ccccc2)NC(=O)[C@H](C(C)C)N(C)C(=O)[C@@H]([C@@H](C)CC)OC(=O)C(=C(C)C)N(C)C(=O)[C@H](CC(C)C)NC(=O)[C@H](C(C)C)N(C)C1=O` [listing 1 of 2 here]: in data set [3], the “Pgp AbA/analogue ratio” value is reported as 12.5. For the same compound, the “antifungal AbA/analogue ratio” value in data set [4] is given as less than 0.016. Moreover, in data set [2], the IC50 is 180 nM and the IC20 was 60 nM.

`CC[C@@H](C)[C@@H]1NC(=O)[C@@H]2CCCN2C(=O)[C@H]([C@H](O)c2ccccc2)N(C)C(=O)[C@H](Cc2ccccc2)NC(=O)[C@H](C(C)C)N(C)C(=O)[C@@H]([C@@H](C)CC)OC(=O)[C@H](C(C)C)N(C)C(=O)[C@H](CC(C)C)NC(=O)[C@H](C(C)C)N(C)C1=O` [listing 2 of 2 here]: the “Pgp AbA/analogue ratio” value in data set [3] is recorded as 1.7. The “antifungal AbA/analogue ratio” value in data set [4] was 0.25. Further, in data set [2], the IC50 was 1360 nM and the IC20 was 460 nM.

The compound `CC[C@@H](C)[C@@H]1NC(=O)[C@@H]2CCCN2C(=O)[C@H]([C@H](O)c2ccccc2)N(C)C(=O)[C@H](Cc2ccccc2)NC(=O)[C@H](C(C)C)N(C)C(=O)[C@@H]([C@@H](C)CC)OC(=O)[C@H](C(C)(C)O)N(C)C(=O)[C@H](CC(C)C)NC(=O)[C@H](C(C)C)N(C)C1=O` [listing 2 of 2 here] came in with a minimal inhibitory concentration (MIC) in data set [1] of 0.8 µg/mL (≈ 0.716 µM).

`CC[C@@H](C)[C@@H]1NC(=O)[C@@H]2CCCN2C(=O)[C@H](Cc2ccccc2)N(C)C(=O)[C@H](Cc2ccccc2)NC(=O)[C@H](C(C)C)N(C)C(=O)[C@@H]([C@@H](C)CC)OC(=O)CN(C)C(=O)[C@H](CC(C)C)NC(=O)[C@H](C(C)C)N(C)C1=O`: the “Pgp AbA/analogue ratio” value in data set [3] is listed as 2.7. For the same compound, in data set [2], the half-maximal inhibitory concentration (IC50) was 890 nM and the 20% effect concentration (IC20) was 310 nM.

`CC[C@@H](C)[C@@H]1NC(=O)[C@@H]2CCCN2C(=O)[C@H](Cc2ccccc2)N(C)C(=O)[C@H](Cc2ccccc2)NC(=O)[C@H](C(C)C)N(C)C(=O)[C@@H]([C@@H](C)CC)OC(=O)[C@H]([C@H](C)CO)N(C)C(=O)[C@H](CC(C)C)NC(=O)[C@H](C(C)C)N(C)C1=O` registered an MIC in data set [1] of 6.3 µg/mL (≈ 5.72 µM).

`CC[C@@H](C)[C@@H]1NC(=O)[C@@H]2CCCN2C(=O)[C@H](Cc2ccccc2)N(C)C(=O)[C@H](Cc2ccccc2)NC(=O)[C@H](C(C)C)N(C)C(=O)[C@@H]([C@@H](C)CC)OC(=O)C(=C(C)C)N(C)C(=O)[C@H](CC(C)C)NC(=O)[C@H](C(C)C)N(C)C1=O` [listing 2 of 2 here]: the minimum inhibitory concentration (MIC) in data set [1] was greater than 25 µg/mL.

Broadly, the MIC is the lowest concentration that inhibits growth of the organism. Low values mean a more susceptible organism, high ones a less susceptible organism. A word on the IC50: it is the concentration needed to halve the response being measured. The term IC20 denotes the point of the concentration-response curve where the effect stands at 20%.
